Measured values published in ChEMBL document CHEMBL1146217, “Growth inhibition of Mycobacterium bovis, Mycobacterium tuberculosis and Mycobacterium avium in vitro: effect of 1-beta-D-2'-arabinofuranosyl and 1-(2'-deoxy-2'-fluoro-beta-D-2'-ribofuranosyl) pyrimidine nucleoside analogs” (J Med Chem, 2007).
Calls of active or inactive are those of the source. The calls are words filed in the database; no cut-off is given here.

Test system: Mycobacterium tuberculosis
Experiment: Antimycobacterial activity against drug-resistant Mycobacterium tuberculosis H37Rv at 2mg/mL by BACTEC assay
Assay type: functional, organism-based
In short: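 Radiometric BACTEC 12B (7H12) vials with a growing inoculum of 2.5-5.0 × 10⁵ CFU/vial, two-fold compound dilutions, 37 °C. Growth index read daily in a BACTEC 460 until 1:100 inoculum controls reached GI 30. Percent inhibition = (GI test/GI control) × 100.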

CO[C@H]1/C=C/O[C@@]2(C)Oc3c(C)c(O)c4c(O)c(c(/C=N/N5CCN(C)CC5)c(O)c4c3C2=O)NC(=O)/C(C)=C\C=C\[C@H](C)[C@H](O)[C@@H](C)[C@@H](O)[C@@H](C)[C@H](OC(C)=O)[C@@H]1C [RIFAMPIN]
Activity: inactive
